In article PMC12799515 (Journal of Orthopaedic Translation, 2025):

Columns and labels:
[1] = no reference given; cited from earlier work
[2] = tested on: inTPCs; assay: Apoptosis; format: cell-based, C57BL/6 J mice; conditions: 1 μM CCCP or 5 μM CsA
[3] = tested on: osteogenic-related genes Ocn, Runx2, Alpl in inTPCs; assay: qRT–PCR of osteogenic-related genes in inTPCs; format: cell-based, C57BL/6 J mice; conditions: 1 μM CCCP or 5 μM CsA, three stimulation cycles in ODM, vs vehicle
Method in brief: (§1)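 Mouse tendon cells (passage 3–4) received three 4-day cycles: 2 days of ODM containing test compound or equal-volume solvent, then 2 days of plain ODM. Transcripts were measured by SYBR Green qRT–PCR, normalised to Gapdh, with relative expression calculated by the 2−ΔΔCt method.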

[4] = tested on: PINK1, Parkin, LC3BⅡ, p62 in inTPCs; assay: Western blotting of mitophagy-related proteins in inTPCs; format: cell-based, C57BL/6 J mice
Method in brief: (§2)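 Mouse tendon cells were treated in one of two ways: three 4-day cycles (2 days ODM with test compound or solvent, then 2 days plain ODM), or 2 days of osteogenic induction with 100 nM Slc25a4 siRNA (RNAiMAX) ±1 μM test compound added on day 2. Proteins were extracted in RIPA with protease/phosphatase inhibitors, heated to 100 °C for 10 min, separated by SDS-PAGE, transferred to PVDF, blocked with 5% milk and detected by ECL. Bands were quantified by densitometry.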

[5] = tested on: inTPCs; assay: ALP and ARS staining of inTPCs; format: cell-based, C57BL/6 J mice; conditions: 1 μM CCCP or 5 μM CsA, vs vehicle; for ARS staining: four stimulation cycles; for ALP staining: three stimulation cycles
Method in brief: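 Mouse tendon cells were digested with collagenase, grown in low-glucose DMEM/15% FBS and used at passage 3–4. Each cycle was 2 days of ODM (high-glucose DMEM, 10−8 M dexamethasone, 50 μg/mL vitamin C, 10 mM β-glycerol phosphate, 10% FBS) with test compound or solvent, then 2 days of plain ODM. ALP: 3 cycles, 4% PFA 30 min, BCIP/NBT stain. ARS: 4 cycles, kit fixative 20 min. Positive ratio quantified by image analysis.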

[6] = tested on: OCN, RUNX2, ALP in inTPCs; assay: Western blotting of osteogenic-related proteins in inTPCs; format: cell-based, C57BL/6 J mice; conditions: for protein expression of OCN, RUNX2, ALP: 1 μM CCCP or 5 μM CsA, three stimulation cycles in ODM, vs vehicle
Method in brief: as §2

[7] = tested on: ANT1 in inTPCs; assay: ANT1/Slc25a4 expression in inTPCs; format: cell-based, C57BL/6 J mice; conditions: two days osteogenic induction, 1 μM CCCP
Method in brief: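 Mouse tendon cells under 2 days of osteogenic induction were transfected with 100 nM Slc25a4 siRNA or control siRNA (RNAiMAX) for 2 days, with 1 μM test compound added on day 2. ANT1 protein was measured by western blot (RIPA lysis with protease/phosphatase inhibitors, 100 °C 10 min, SDS-PAGE, PVDF, 5% milk block, ECL, band densitometry). Slc25a4 mRNA was measured by SYBR qRT–PCR against Gapdh (2−ΔΔCt).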

[8] = tested on: mitophagy-related genes Pink1, Prkn, LC3b, p62 in inTPCs; assay: qRT–PCR of mitophagy-related genes in inTPCs; format: cell-based, C57BL/6 J mice; conditions: 1 μM CCCP or 5 μM CsA, three stimulation cycles in ODM, vs vehicle
Method in brief: as §1

[9] = tested on: inTPCs; assay: Cell viability; format: cell-based, C57BL/6 J mice; conditions: 1 μM CCCP or 5 μM CsA, 48 h
Method in brief: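 Mouse tendon cells (passage 3–4) were seeded in 96-well plates and exposed to test compound at varying concentrations (0, 0.1, 0.5, 1, 5, 10 μM for the inhibitor) for 48 h. They were then incubated with 10% CCK-8 at 37 °C for 1 h, and absorbance was read at 450 nm to calculate viability.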

[10] = tested on: mitophagy; conditions: cited from earlier work
[11] = 1 μM CCCP or 5 μM CsA, three stimulation cycles in ODM, vs vehicle
[12] = two days osteogenic induction, 100 nM si-Slc25a4 two days, or 1 μM CCCP

Molecule | toxicity of ANT1 inhibitors [1] | gene expression of Ocn, Runx2, Alpl [3] | p62 protein expression [4, 11] | protein expression of PINK1, Parkin, LC3BⅡ [4, 11] | ARS staining [5] | ALP staining [5] | protein expression of OCN, RUNX2, ALP [6] | gene expression of Pink1, Prkn, LC3b [8] | p62 gene expression [8] | also measured
CO[C@H](C/C=C\C=C\CC/C=C/C[C@H](C)/C=C/C(=C\C(=O)O)CC(=O)O)/C(C)=C\C=C(/C)C(=O)O [BKA, bongkrekic acid] | toxic agents unsuitable for clinical use | – | – | – | – | – | – | – | – | –
C=C1[C@@H]2CC[C@H]3[C@]4(C)C[C@H](O[C@@H]5O[C@H](CO)[C@@H](OS(=O)(=O)O)[C@H](OS(=O)(=O)O)[C@H]5OC(=O)CC(C)C)CC(C(=O)O)(C(=O)O)[C@H]4CC[C@]3(C2)[C@H]1O [CATR, carboxyatractyloside] | toxic agents unsuitable for clinical use | – | – | – | – | – | – | – | – | –
N#CC(C#N)=NNc1cccc(Cl)c1 [CCCP, carbonyl cyanide 3-chlorophenylhydrazone] | – | increased | p62 suppression | upregulated | increased | increased | upregulated | increased | suppressed | apoptosis [2]: did not cause poisoning (Fig. 3A and B) or apoptosis; p62 protein expression [4, 12]: suppressed; protein expression of PINK1, Parkin, LC3BⅡ [4, 12]: promoted; protein expression of RUNX2, ALP [6, 12]: promoted; ANT1 protein expression [7]: did not affect ANT1 expression; cell viability (poisoning) [9]: did not cause poisoning
OC1c2cc3ccc4cccc5ccc(c2C2OC2C1O)c3c45 (stereo not shown) [benzo(a)pyrene-7,8-dihydrodiol-9, 10-epoxide] | – | – | – | – | – | – | – | – | – | mitophagy [10]: suppressed
cyclosporin A [CsA] | – | suppressed | p62 accumulation | downregulated | reduced | reduced | downregulated | suppressed | promoted | –
